From PubChem BioAssay
Rows were chosen to be rich in hits. Some 3.8% of all compounds tested hit in one or more screens of this group.
NPY2 pot ag: human NPY-Y2 potentiation or agonism, primary screen | P49146 | cells expressing NPY-Y2, potentiator/agonist read-out | activation, % at 3.6 µM | 0.45% of 220,000 active | AID 1359; in the data active = activation above about 27%;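 also: cells stimulated with NPY near EC25 plus isoproterenol at EC100; 0% = vehicle plus submaximal agonist and 100% = vehicle plus saturating agonist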
Target sequence (P49146 whole entry, looked up): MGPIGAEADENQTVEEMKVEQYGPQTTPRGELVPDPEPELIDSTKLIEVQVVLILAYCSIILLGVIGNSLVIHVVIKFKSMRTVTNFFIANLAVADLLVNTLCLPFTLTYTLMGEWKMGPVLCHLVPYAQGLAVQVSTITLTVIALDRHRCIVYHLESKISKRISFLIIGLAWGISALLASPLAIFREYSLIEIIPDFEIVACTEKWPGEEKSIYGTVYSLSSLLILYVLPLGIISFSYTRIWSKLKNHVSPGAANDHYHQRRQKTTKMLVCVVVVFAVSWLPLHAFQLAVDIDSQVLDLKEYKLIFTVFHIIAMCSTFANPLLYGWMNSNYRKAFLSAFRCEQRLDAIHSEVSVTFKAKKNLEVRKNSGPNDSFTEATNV
NPY-Y1 antag: NPY-Y1 (human) receptor antagonism | 1% of 200,000 active | inhibition, % at 3.6 µM | P25929 | HEK293-CNG Y1 cells, membrane potential fluorescence; NPY at EC95, then isoproterenol;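 active = inhibition above the campaign mean inhibition of all tested compounds plus 3 SD, cut at about 20% in these data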;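 also: 0% = DMSO wells given NPY plus isoproterenol and 100% = isoproterenol alone without NPY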
Target sequence (P25929 whole entry, looked up): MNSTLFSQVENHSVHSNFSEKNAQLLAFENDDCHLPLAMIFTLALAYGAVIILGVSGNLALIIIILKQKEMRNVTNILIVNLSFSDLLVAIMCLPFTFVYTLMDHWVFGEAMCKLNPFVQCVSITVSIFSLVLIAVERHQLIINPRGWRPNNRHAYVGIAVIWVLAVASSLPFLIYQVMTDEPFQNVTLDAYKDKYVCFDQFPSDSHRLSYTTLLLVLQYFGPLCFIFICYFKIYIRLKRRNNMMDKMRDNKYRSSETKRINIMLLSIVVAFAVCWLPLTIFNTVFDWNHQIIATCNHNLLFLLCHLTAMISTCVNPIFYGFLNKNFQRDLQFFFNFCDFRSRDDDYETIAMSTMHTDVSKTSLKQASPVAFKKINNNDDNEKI
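Test system – HEK293 Y1/CNG channel cell line · Also added – NPY agonist 25 nM, then isoproterenol 1 µM plus Ro 20-1724 25 µM · Compound dosing – one concentration, 3.6 µM, in 0.4% DMSO · Schedule – compound incubation 1 h at room temperature, readout 45 min post-stimulation · Technique – fluorescence, membrane potential probe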
RAM inhibit: inhibitors of the yeast RAM network; S. cerevisiae dse1pr::URA3 reporter, 5-FOA growth OD615, 2 d; analog-sensitive cbk1-as2 kinase mutant strain; inhibition, % at 50 µM; 1.8% of 190,000 active;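 active = inhibition above a set limit, 3 SD over mean compound inhibition, cut at about 8.4% in these data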;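 also: 0% = DMSO-only wells with no growth and 100% = 10 µM 1-NA-PP1 full growth; inhibition rescues growth on 5-FOA so higher OD means more RAM inhibition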
Insulin prom inh: TRM-6 insulin promoter activity inhibition. 0.9% of 130,000 active. inhibition, % at 2 µM. TRM-6 cells, insulin promoter-eGFP reporter, imaging; reporter expression induced with tamoxifen;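 active = inhibition above the mean plus 3 SD, with well images judged a real hit on visual review, cut at about 60% in these data, passing the limit was not always enough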
NPY Y2 blocker: antagonists of human neuropeptide Y receptor Y2 | NPY-Y2 expressing cells, antagonist mode | inhibition, % at 2.7 µM | 0.99% of 140,000 active; in the data active = inhibition above about 17%;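 also: 0% = vehicle with agonist challenge and 100% = reference antagonist with challenge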
NPY-Y1 PAM-ag: human NPY-Y1 potentiation or agonism, primary screen; P25929; NPY-Y1 expressing cells, potentiator/agonist activation; activation, % at 3.6 µM; 0.37% of 220,000 active; AID 1304; in the data active = activation above about 33%, passing the limit was not always enough;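 also: cells stimulated with NPY at EC10 then isoproterenol at EC100; 0% = low agonist plus stimulus and 100% = saturating agonist plus stimulus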
NPY-Y1 confirm: confirmation of human NPY-Y1 receptor potentiators or agonists. activation, % at 3.6 µM. 20% of 280 active. cell-based NPY-Y1 potentiator/agonist assay. shares compounds with NPY-Y1 PAM-ag; in the data active = activation above about 45%;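 also: cells challenged with NPY at its EC10 plus isoproterenol stimulus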
NPY-Y2 counter: potentiates or activates NPY-Y2, counter-screen for NPY-Y1 hits. HEK293-CNG cells, membrane-potential fluorescence (FLIPR), 1536-well. shares compounds with NPY-Y1 PAM-ag. activation, % at 3.6 µM. 20% of 280 active; in the data active = activation above about 33%
NPY-Y1 ag: activates human NPY-Y1, counter-screen for NPY-Y1 potentiators; shares compounds with NPY-Y1 PAM-ag; HEK293 Y1-CNGC, membrane potential fluorescence, agonist mode; activation, % at 3.6 µM; 50% of 280 active; AID 1697;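 active = percent activation above the mean of DMSO-only control wells plus 3 SD of those wells, cut at about 18% in these data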;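 also: cells challenged with isoproterenol plus Ro 20-1724 with no NPY in test wells; Y1 agonism lowers isoproterenol-driven cAMP and reduces probe fluorescence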
NPY-Y2 agonist: human NPY-Y2 agonism as NPY-Y1 counter-screen. 67% of 280 active. AID 1698. activation, % at 3.6 µM. HEK293 Y2-CNGC, membrane potential fluorescence, agonist mode. shares compounds with NPY-Y1 PAM-ag;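 active = activation above the solvent-only control wells' mean plus 3 SD, cut at about 11% in these data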;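 also: 0% = DMSO with isoproterenol and 100% = 40 nM NPY maximal response; agonism lowers cAMP so well fluorescence drops in active wells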
CNGC counter: CNG channel inhibition, counter-screen for NPY-Y1 potentiators | inhibition, % at 3.6 µM | AID 1704 | HEK293-CNG parental, isoproterenol cAMP, membrane potential fluorescence | shares compounds with NPY-Y1 PAM-ag | 42% of 280 active;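 active = inhibition above the mean of stimulated solvent-only control wells plus 3 SD, cut at about 22% in these data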;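 also: 0% = isoproterenol-stimulated DMSO wells and 100% = unstimulated DMSO wells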
The depositor's hits bear a star; nt = no result shown.

SMILES	NPY2 pot ag	NPY-Y1 antag	RAM inhibit	Insulin prom inh	NPY Y2 blocker	NPY-Y1 PAM-ag	NPY-Y1 confirm	NPY-Y2 counter	NPY-Y1 ag	NPY-Y2 agonist	CNGC counter
CCn1cc(C(=O)N2CCc3ccccc32)c(=O)c2cc(S(=O)(=O)N(C)C3CCCCC3)ccc21	10	-9	4	14	2	51*	-1	9	3	4	1
COc1ccc(C(=O)NC(=S)Nc2cc(C)ccn2)cc1[N+](=O)[O-]	-2	0	4	25	4	-1	nt	nt	nt	nt	nt
C=CCn1c(SCC(=O)Nc2sccc2C(N)=O)nc2ccc(Cl)cc2c1=O	13	-5	1	-16	-2	38*	23	18	2	19*	9
C#CCNC(=O)C(C)c1ncc(C(F)(F)F)cc1Cl (stereo not given)	-1	-6	-1	-53	nt	-10	nt	nt	nt	nt	nt
CN1CCN(S(=O)(=O)c2cccc(C(=O)N(c3ccccn3)C3CCCCC3)c2)CC1	-7	-3	1	0	0	16	nt	nt	nt	nt	nt
O=C(C1CCN(S(=O)(=O)N2CCC3(CC2)OCCO3)CC1)N1CCCCC1	-5	-2	0	33	0	-22	nt	nt	nt	nt	nt
CC(=O)C1=C(C)N(CC2CC2)C(=O)N[C@H]1c1ccc(Br)cc1	-2	-3	2	-35	1	-13	nt	nt	nt	nt	nt
Cc1cccc(C)c1Nc1c(-c2ccccn2)nc2ccccn12	27	-7	0	25	nt	46*	48*	34*	39*	41*	31*
CC(=O)N1N=C2c3ccccc3CCC2C1c1cccs1 (stereo not given)	20	nt	nt	nt	nt	16	nt	nt	nt	nt	nt
COc1cccc(NC(=O)COc2c(F)c(F)c(C(F)(F)F)c(F)c2F)c1	6	11	2	12	3	-26	nt	nt	nt	nt	nt
CC(C)(CO)NCc1ccc(Br)cc1	4	-2	2	38	nt	2	nt	nt	nt	nt	nt
Cc1cc(OC(F)F)ccc1NC(=O)Nc1ccc([N+](=O)[O-])cc1	29	-13	5	nt	-6	59*	36	29	25*	28*	31*
CSc1ccc(C2NC(=O)c3c(sc4c3CCN(C)C4)N2)cc1 (stereo not given)	8	3	0	nt	2	42*	4	0	-6	-3	3
CCN(CC)C(=O)c1ccccc1NS(C)(=O)=O	4	1	2	nt	nt	37*	-6	-4	-4	5	-5
NNC(=O)C1=NOC2COC3(CCN(c4ncccn4)CC3)OCC12 (stereo not given)	-2	1	0	-8	nt	0	nt	nt	nt	nt	nt
CCCCN1C2=NCCCN2c2ccccc21	9	4	1	-20	1	17	nt	nt	nt	nt	nt
C(=Nc1ccc(Nc2ccccc2)cc1)c1ccc2ccccc2c1	22	-8	2	64*	4	46*	-14	-9	3	0	-1
CC(C)Cn1nnc2c(=O)oc3ccccc3c21	14	1	3	-71	0	60*	38	24	25*	23*	22*
CN(C)S(=O)(=O)c1ccc(S(=O)(=O)N(Cc2ccco2)Cc2ccccc2Cl)cc1	20	-10	7	-17	12	38*	0	-3	-8	0	-14
N/C(=N\OC(=O)/C=C/c1ccccc1)c1ccccc1	-8	6	-1	-22	9	105*	-13	-11	-3	-4	-7
COc1ccc(OC)c2sc(NC(=O)c3ccc(S(=O)(=O)N(C)C)cc3)nc12	-3	-3	6	nt	-4	34*	20	5	12	18*	17
COc1cc(C(=O)NC2CCCCC2)ccc1OCc1ccc(Cl)cc1Cl	10	2	4	-7	-1	14	nt	nt	nt	nt	nt
COc1ccc(N(C)S(=O)(=O)c2cccc(C(=O)Nc3nnc(C4CC4)s3)c2)cc1	6	-3	1	0	nt	38*	44	30	41*	20*	40*
Cc1ccc(-c2nnc(-c3ccc(NC(=O)Cc4cccs4)cc3)o2)cc1	0	3	0	nt	0	50*	-22	-9	-13	3	0
NNc1ccc2c(C(F)(F)F)cc(C(F)(F)F)nc2n1	-4	8	0	-92	nt	0	nt	nt	nt	nt	nt
SMILES	NPY2 pot ag	NPY-Y1 antag	RAM inhibit	Insulin prom inh	NPY Y2 blocker	NPY-Y1 PAM-ag	NPY-Y1 confirm	NPY-Y2 counter	NPY-Y1 ag	NPY-Y2 agonist	CNGC counter
COC(=O)N/N=C/c1c[nH]c2ccccc12	4	-2	1	13	0	13	nt	nt	nt	nt	nt
CCN1C(=O)/C(=C/C=C2\N(CC)c3cc(S(=O)(=O)N(C)C)ccc3N2c2ccccc2)SC1=S	18	nt	nt	nt	nt	50*	57*	52*	51*	63*	39*
CCCN1C(=O)/C(=C/c2ccc(N3CCOCC3)cc2)NC1=S	18	-5	6	nt	nt	13	nt	nt	nt	nt	nt
COC(=O)c1cc(C(=O)OC)cc(-n2c(C)cc(C(=O)COC(=O)CNS(=O)(=O)c3ccc(C)cc3)c2C)c1	-10	4	5	-13	3	15	nt	nt	nt	nt	nt
O=C(c1cc(-c2cccs2)on1)N1CCN(C(c2ccccc2)c2ccccc2)CC1	1	3	2	-21	1	-5	nt	nt	nt	nt	nt
Cc1nc(-c2cccc(-c3noc(C)n3)c2)no1	-9	1	2	-6	2	38*	-5	-1	-3	-7	-8
O=C(Nc1ccc2c(c1)OCCO2)c1cc(-c2ccccn2)nc2ccc(Br)cc12	-9	12	2	nt	nt	-3	nt	nt	nt	nt	nt
COc1cc2c3c(c1)c(N=NC(N)=S)c(O)n3C(C)(C)C=C2C	24	nt	nt	nt	nt	55*	74*	61*	47*	60*	54*
C=CC(=O)N1c2ccccc2Sc2ccc(NC(=O)OCC)cc21	20	-3	5	40	3	42*	24	17	20*	13*	15
Cc1cc2ncn(/N=C/c3cccnc3)c2cc1C	-12	1	2	-7	-2	10	nt	nt	nt	nt	nt
CC1N(C)c2cc(NC(=O)c3ccco3)c(P(=O)(Nc3ccc([N+](=O)[O-])cc3)N3CCOCC3)cc2C1(C)C (stereo not given)	22	-9	1	nt	nt	37*	37	25	17	29*	24*
Cc1ccc(O)c(-c2cc3ccccc3[nH]2)c1	26	-11	0	-206	-5	47*	38	32	38*	42*	31*
COCc1cc(C)nc(OCC(=O)N/N=C\c2cc(C)n(-c3cccc(C(F)(F)F)c3)c2C)c1C#N	5	3	0	-8	1	5	nt	nt	nt	nt	nt
